Measurements taken from ChEMBL document CHEMBL2176939, “Rapid discovery of highly potent and selective inhibitors of histone deacetylase 8 using click chemistry to generate candidate libraries” (J Med Chem, 2012).
Calls of active or inactive are those of the source. No cut-off for these calls is given here.

Legend:
[1] = target: Histone deacetylase (Homo sapiens) (UniProt Q13547+O15379+Q9UBN7+Q92769+Q9UQL6+Q8WUI4+Q9BY41+Q96DB2+P56524+Q9UKV0+Q969S8); experiment: Inhibition of HDAC in human HeLa cells nuclear extracts at 3 uM by fluorometric assay; format: cell-free
In short: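 Total HDAC activity of HeLa nuclear extract was measured with a commercial fluorometric deacetylase kit, following the supplier's protocol. Compounds were screened at 3 μM, including crude click-reaction triazoles diluted without purification. Fluorescence was read at ex 360 / em 460 nm, and % inhibition was calculated relative to uninhibited control wells.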

[2] = target: T1, Protein deacetylase HDAC6 (Homo sapiens, UniProt Q9UBN7); experiment: Inhibition of HDAC6 by fluorometric assay
T1 sequence (Q9UBN7 whole entry): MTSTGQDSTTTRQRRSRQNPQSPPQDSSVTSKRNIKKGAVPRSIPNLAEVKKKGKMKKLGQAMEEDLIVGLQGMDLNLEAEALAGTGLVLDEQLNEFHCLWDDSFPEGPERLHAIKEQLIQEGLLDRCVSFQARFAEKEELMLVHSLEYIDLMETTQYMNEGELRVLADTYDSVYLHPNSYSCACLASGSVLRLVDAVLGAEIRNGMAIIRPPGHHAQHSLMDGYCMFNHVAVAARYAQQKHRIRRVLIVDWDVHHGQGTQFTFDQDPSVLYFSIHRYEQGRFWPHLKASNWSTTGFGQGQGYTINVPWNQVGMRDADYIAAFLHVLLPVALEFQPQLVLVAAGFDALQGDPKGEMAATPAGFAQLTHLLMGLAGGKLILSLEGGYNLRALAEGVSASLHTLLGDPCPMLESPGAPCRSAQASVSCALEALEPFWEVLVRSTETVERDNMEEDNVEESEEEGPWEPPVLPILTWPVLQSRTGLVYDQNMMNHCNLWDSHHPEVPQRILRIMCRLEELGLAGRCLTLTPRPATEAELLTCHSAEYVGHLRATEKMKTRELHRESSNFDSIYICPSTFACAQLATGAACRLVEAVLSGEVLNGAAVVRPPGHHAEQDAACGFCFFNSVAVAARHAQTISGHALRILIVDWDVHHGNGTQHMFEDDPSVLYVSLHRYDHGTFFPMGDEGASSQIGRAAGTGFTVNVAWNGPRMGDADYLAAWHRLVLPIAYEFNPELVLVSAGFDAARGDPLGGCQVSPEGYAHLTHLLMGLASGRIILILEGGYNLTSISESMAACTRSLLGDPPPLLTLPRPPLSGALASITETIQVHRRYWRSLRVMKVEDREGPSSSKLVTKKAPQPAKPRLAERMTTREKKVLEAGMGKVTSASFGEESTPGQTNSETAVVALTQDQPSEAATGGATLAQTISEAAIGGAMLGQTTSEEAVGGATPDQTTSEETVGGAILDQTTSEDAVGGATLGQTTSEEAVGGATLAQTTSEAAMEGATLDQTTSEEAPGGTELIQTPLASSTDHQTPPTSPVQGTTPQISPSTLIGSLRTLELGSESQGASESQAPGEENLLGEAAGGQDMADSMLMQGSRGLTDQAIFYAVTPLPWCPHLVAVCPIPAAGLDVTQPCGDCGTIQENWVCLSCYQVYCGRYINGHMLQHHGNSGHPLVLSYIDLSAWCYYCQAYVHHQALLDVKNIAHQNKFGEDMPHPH

[3] = target: Histone deacetylase 4 (Homo sapiens, UniProt P56524); experiment: Inhibition of HDAC4 by fluorometric assay
Histone deacetylase 4, sequence (P56524 whole entry): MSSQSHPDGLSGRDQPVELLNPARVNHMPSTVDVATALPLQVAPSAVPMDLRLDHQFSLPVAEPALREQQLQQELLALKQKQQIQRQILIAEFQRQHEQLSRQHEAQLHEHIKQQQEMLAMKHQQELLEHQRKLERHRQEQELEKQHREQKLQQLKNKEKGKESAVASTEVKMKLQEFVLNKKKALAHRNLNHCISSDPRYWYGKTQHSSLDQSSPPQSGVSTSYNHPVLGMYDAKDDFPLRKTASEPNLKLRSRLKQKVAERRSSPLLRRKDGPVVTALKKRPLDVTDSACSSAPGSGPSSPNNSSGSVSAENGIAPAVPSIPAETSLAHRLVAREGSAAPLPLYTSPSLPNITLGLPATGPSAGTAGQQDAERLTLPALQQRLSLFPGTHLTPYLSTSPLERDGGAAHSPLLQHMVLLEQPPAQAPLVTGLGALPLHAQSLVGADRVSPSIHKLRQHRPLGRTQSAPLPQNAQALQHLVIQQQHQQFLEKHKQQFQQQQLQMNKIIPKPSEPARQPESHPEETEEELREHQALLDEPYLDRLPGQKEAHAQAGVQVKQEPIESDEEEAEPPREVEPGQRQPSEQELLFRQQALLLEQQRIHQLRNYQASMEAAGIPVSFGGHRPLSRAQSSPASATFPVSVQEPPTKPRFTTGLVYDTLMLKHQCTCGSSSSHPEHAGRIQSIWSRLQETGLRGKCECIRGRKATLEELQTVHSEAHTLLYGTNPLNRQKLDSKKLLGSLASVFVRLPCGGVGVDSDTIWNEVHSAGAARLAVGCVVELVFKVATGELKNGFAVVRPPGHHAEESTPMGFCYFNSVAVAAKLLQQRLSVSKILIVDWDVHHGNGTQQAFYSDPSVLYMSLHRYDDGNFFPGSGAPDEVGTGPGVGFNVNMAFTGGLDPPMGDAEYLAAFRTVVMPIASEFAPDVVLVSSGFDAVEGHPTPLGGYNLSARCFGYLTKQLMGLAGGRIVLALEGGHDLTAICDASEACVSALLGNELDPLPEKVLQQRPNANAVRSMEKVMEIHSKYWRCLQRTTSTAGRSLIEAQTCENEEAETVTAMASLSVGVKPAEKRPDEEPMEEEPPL

[4] = target: T2, Histone deacetylase 8 (Homo sapiens, UniProt Q9BY41); experiment: Inhibition of HDAC8 by fluorometric assay
T2 sequence (Q9BY41 whole entry): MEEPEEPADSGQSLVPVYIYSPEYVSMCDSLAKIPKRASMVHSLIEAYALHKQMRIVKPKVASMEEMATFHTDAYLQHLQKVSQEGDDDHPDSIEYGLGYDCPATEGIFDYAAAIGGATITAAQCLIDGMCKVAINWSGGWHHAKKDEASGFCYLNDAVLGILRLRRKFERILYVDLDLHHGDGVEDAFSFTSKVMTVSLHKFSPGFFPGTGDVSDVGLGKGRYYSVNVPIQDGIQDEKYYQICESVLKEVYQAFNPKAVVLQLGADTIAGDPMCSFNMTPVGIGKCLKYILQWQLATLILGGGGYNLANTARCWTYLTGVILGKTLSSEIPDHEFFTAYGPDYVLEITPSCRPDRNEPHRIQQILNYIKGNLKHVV

[5] = target: Histone deacetylase 2 (Homo sapiens, UniProt Q92769); experiment: Inhibition of HDAC2 by fluorometric assay
Histone deacetylase 2, sequence (Q92769 whole entry): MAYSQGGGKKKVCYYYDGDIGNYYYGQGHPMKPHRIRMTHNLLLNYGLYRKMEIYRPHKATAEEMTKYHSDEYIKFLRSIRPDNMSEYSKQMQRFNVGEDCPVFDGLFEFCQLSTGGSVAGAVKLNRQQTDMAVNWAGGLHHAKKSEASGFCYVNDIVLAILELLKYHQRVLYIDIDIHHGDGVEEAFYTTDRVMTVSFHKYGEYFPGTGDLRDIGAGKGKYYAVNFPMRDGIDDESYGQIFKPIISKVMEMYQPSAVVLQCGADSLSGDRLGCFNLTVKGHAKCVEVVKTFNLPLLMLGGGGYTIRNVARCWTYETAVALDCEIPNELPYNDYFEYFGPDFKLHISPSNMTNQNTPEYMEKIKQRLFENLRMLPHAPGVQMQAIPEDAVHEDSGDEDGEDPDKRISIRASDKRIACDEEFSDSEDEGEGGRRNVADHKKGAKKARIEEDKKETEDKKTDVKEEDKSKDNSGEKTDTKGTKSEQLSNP

[6] = target: Histone deacetylase 1 (Homo sapiens, UniProt Q13547); experiment: Inhibition of HDAC1 by fluorometric assay
Histone deacetylase 1, sequence (Q13547 whole entry): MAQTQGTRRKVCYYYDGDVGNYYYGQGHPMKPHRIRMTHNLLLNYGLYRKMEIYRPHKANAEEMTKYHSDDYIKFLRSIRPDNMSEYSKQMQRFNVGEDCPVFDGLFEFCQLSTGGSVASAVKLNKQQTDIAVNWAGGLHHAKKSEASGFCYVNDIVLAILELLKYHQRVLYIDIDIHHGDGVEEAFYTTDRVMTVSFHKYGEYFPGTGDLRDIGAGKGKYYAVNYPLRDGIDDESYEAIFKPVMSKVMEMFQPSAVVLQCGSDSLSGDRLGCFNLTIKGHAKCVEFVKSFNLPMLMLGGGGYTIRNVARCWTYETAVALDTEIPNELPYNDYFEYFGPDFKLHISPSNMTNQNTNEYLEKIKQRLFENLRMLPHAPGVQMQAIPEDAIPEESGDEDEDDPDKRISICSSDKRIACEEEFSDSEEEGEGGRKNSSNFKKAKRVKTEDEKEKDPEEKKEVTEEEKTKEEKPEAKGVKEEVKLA

[7] = target: Histone deacetylase; experiment: Inhibition of HDAC in human HeLa cells nuclear extracts by fluorometric assay; format: cell-based
[8] = Growth inhibition of human PBMC PB-N cells incubated for 72 hrs by MTS assay; format: cell-based
In short: (§1)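 Cells plated at 2 × 10⁵ cells/well in culture medium and exposed to inhibitor for 72 h at 37 °C under 5% CO₂. MTS was then added for 2 h, with absorbance read at 490 nm against a 650 nm reference. Wells were also read at compound addition (T₀). % growth = 100[(T − T₀)/(C − T₀)], or […]. GI₅₀ is where % growth = 50.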

[9] = Growth inhibition of human LAN1 cells incubated for 72 hrs by MTS assay; format: functional; details: LAN1, 72 h; in short: as §1
[10] = Growth inhibition of human PBMC PB-O cells incubated for 72 hrs by MTS assay; format: cell-based; in short: as §1
[11] = test system: NB1; experiment: Growth inhibition of human NB-1 cells incubated for 72 hrs by MTS assay; format: functional; details: NB1, 72 h; in short: as §1
[12] = test system: MT4; experiment: Growth inhibition of human MT4 cells incubated for 72 hrs by MTS assay; format: functional; details: MT4, 72 h; in short: as §1
[13] = test system: MT2; experiment: Growth inhibition of human MT2 cells incubated for 72 hrs by MTS assay; format: functional; details: MT2, 72 h; in short: as §1
[14] = test system: Jurkat; experiment: Growth inhibition of human Jurkat cells incubated for 72 hrs by MTS assay; format: functional; in short: as §1
[15] = test system: HH; experiment: Growth inhibition of human HH cells incubated for 72 hrs by MTS assay; format: functional; in short: as §1

inhibition [1]	IC50 [2]	IC50 [3]	IC50 [4]	IC50 [5]	IC50 [6]	IC50 [7]	GI50 [14]	SMILES	GI50 at 72 h [8]	GI50 [9]	GI50 at 72 h [10]	GI50 [11]	GI50 [12]	GI50 [13]	GI50 [15]
inactive	–	–	–	–	–	–	7.6 µM	O=C(NO)c1cccc(-c2cn(CSc3ccccc3)nn2)c1	> 100 µM	6.4 µM	> 100 µM	12 µM	15 µM	11 µM	23 µM
inactive	7.9 µM	30 µM	0.35 µM	65 µM	41 µM	37 µM	–	O=C(NO)c1cccc(-c2cn(Cc3ccccc3)nn2)c1	–	–	–	–	–	–	–

Further lines, the molecule ahead of its results:

SMILES	inhibition [1]	IC50 [2]	IC50 [3]	IC50 [4]	IC50 [5]	IC50 [6]	IC50 [7]	GI50 [14]	GI50 at 72 h [8]	GI50 [9]	GI50 at 72 h [10]	GI50 [11]	GI50 [12]	GI50 [13]	GI50 [15]
O=C(NO)c1cccc(-c2cn(CCc3ccsc3)nn2)c1	inactive	1.1 µM	> 100 µM	0.1 µM	> 100 µM	> 100 µM	44 µM	–	–	–	–	–	–	–	–
O=C(NO)c1cccc(-c2cn(CCc3ccccc3)nn2)c1	inactive	3.2 µM	> 100 µM	0.18 µM	76 µM	> 100 µM	23 µM	11 µM	> 100 µM	27 µM	> 100 µM	39 µM	30 µM	19 µM	79 µM
COc1ccc(Cn2ccc3ccc(C(=O)NO)cc32)cc1	–	–	–	–	–	–	–	11 µM	> 100 µM	3.9 µM	97 µM	14 µM	25 µM	15 µM	> 100 µM
